Measured values reported in ChEMBL document CHEMBL1126729, “Quinolone antibacterials: synthesis and biological activity of carbon isosteres of the 1-piperazinyl and 3-amino-1-pyrrolidinyl side chains” (J Med Chem, 1993).
Converted amounts (≈) assume the structure as drawn.

Assays:
Assay type in all cases: functional
DNA gyrase = DNA gyrase (Escherichia coli, UniProt P0AES4+P0AES6); experiment: Inhibition of the gyrase mediated cleavage of supercoiled DNA
Escherichia coli [1] = experiment: Antibacterial activity was tested in vitro against Escherichia coli Vogel using standard microtitration techniques
How it was run: (§1)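 Broth microtitration MIC testing against a panel of six Gram-negative and five Gram-positive bacterial strains. Values are given as MIC in μg/mL.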

Escherichia coli [2] = experiment: Antibacterial activity was tested in vitro against Escherichia coli H-560 using standard microtitration techniques; how it was run: as §1
Enterobacter cloacae = experiment: Antibacterial activity was tested in vitro against Enterococcus cloacae MA-2646 using standard microtitration techniques; how it was run: as §1
Enterococcus faecalis = experiment: Antibacterial activity was tested in vitro against Enterococcus faecalis MGH-2 using standard microtitration techniques; how it was run: as §1
Bacteria = experiment: Geometric mean of MIC was determined in vitro against gram-positive strains using standard microtitration techniques
How it was run: (§2)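 Per-compound geometric means of the microtitration MICs (μg/mL), calculated separately across the Gram-negative strains and the Gram-positive strains. Pseudomonas aeruginosa is excluded from the Gram-negative mean.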

[3] = Geometric mean of MIC was determined in vitro against gram-negative strains using standard microtitration techniques; how it was run: as §2
Mus musculus [4] = experiment: Protective dose in vivo was determined in acute, lethal systemic infections in female Charles River CD-1 mice against Escherichia coli Vogel; settings: read-out: PD50
How it was run: (§3)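 Female Charles River CD-1 mice with an acute, lethal systemic infection received a single compound dose at the time of challenge. The median protective dose (PD50, mg/kg) was taken as the read-out.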

Pseudomonas aeruginosa = experiment: Antibacterial activity was tested in vitro against Pseudomonas aeruginosa UI-18 using standard microtitration techniques; how it was run: as §1
Providencia rettgeri = experiment: Antibacterial activity was tested in vitro against M-1771 strain of Providencia rettgeri using standard microtitration techniques; how it was run: as §1
Staphylococcus aureus [5] = experiment: (§4) Antibacterial activity was tested in vitro against Staphylococcus aureus UC-76 using standard microtitration techniques
How it was run: (§5)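 MIC (μg/mL) by standard broth microtitration, as part of a panel of six Gram-negative and five Gram-positive organisms.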

Staphylococcus aureus [6] = experiment: Antibacterial activity was tested in vitro against Staphylococcus aureus H-288 using standard microtitration techniques; how it was run: as §1
Streptococcus pyogenes [7] = experiment: (§6) Antibacterial activity was tested in vitro against Streptococcus pyogenes C-203 using standard microtitration techniques; how it was run: as §5
Klebsiella pneumoniae [8] = experiment: Antibacterial activity was tested in vitro against Klebsiella pneumoniae MGH-2 using standard microtitration technique; how it was run: as §1
Streptococcus pneumoniae = experiment: Antibacterial activity was tested in vitro against Streptococcus pneumoniae SV-1 using standard microtitration techniques; how it was run: as §1
Mus musculus [9] = experiment: Protective dose in vivo was determined in acute, lethal systemic infections in female Charles River CD-1 mice against Streptococcus pyogenes C-203; settings: read-out: PD50; how it was run: as §3
Klebsiella pneumoniae [10] = experiment: Antibacterial activity was tested in vitro against Klebsiella pneumoniae MGH-2 using standard microtitration techniques; how it was run: as §5
Mus musculus [11] = experiment: Protective dose in vivo was determined in acute, lethal systemic infections in female Charles River CD-1 mice against Escherichia coli Vogel; 6/1.1.; settings: read-out: PD50
Mus musculus [12] = experiment: Protective dose in vivo was determined in acute, lethal systemic infections in female Charles River CD-1 mice against Streptococcus pyogenes C-203; 50/45.; settings: read-out: PD50
Streptococcus pyogenes [13] = experiment: as §6; how it was run: as §1; remark: listed apart in the source
Staphylococcus aureus [14] = experiment: as §4; how it was run: as §1; remark: listed apart in the source

| SMILES | IC50 (DNA gyrase) [µM] | MIC (Escherichia coli [1]) [µg/mL] | MIC (Escherichia coli [2]) [µg/mL] | MIC (Enterobacter cloacae) [µg/mL] | MIC (Enterococcus faecalis) [µg/mL] | MIC (Bacteria) [µg/mL] | MIC [3] [µg/mL] | ED50 (Mus musculus [4]) [mg/kg] | MIC (Pseudomonas aeruginosa) [µg/mL] | MIC (Providencia rettgeri) [µg/mL] | MIC (Staphylococcus aureus [5]) [µg/mL] | MIC (Staphylococcus aureus [6]) [µg/mL] | MIC (Streptococcus pyogenes [7]) [µg/mL] | MIC (Streptococcus pneumoniae) [µg/mL] | ED50 (Mus musculus [9]) [mg/kg] | MIC (Klebsiella pneumoniae [10]) [µg/mL] | other results |
| --- | --- | --- | --- | --- | --- | --- | --- | --- | --- | --- | --- | --- | --- | --- | --- | --- | --- |
| O=C(O)c1cn(C2CC2)c2cc(C3CCNCC3)c(F)cc2c1=O | 11.5 | 0.2 (≈ 0.605 µM) | 0.2 (≈ 0.605 µM) | 0.2 (≈ 0.605 µM) | 3.1 (≈ 9.38 µM) | 1.8 (≈ 5.45 µM) | 0.3 (≈ 0.908 µM) | 13.8 | 1.6 (≈ 4.84 µM) | 0.8 (≈ 2.42 µM) | 0.8 (≈ 2.42 µM) | 6.3 (≈ 19.1 µM) | 0.4 (≈ 1.21 µM) | 3.1 (≈ 9.38 µM) | – | – | MIC (Klebsiella pneumoniae [8]): 0.4 µg/mL (≈ 1.21 µM) |
| NC1CCN(c2nc3c(cc2F)c(=O)c(C(=O)O)cn3-c2ccc(F)cc2F)C1 (stereo not given) [TOSUFLOXACIN] | 7.42 | – | – | – | – | 0.04 (≈ 0.0989 µM) | 0.03 (≈ 0.0742 µM) | 0.6 | – | – | – | – | – | – | 5.7 | – | – |
| NC1C=C(c2nc3c(cc2F)c(=O)c(C(=O)O)cn3-c2ccc(F)cc2F)CC1 (stereo not given) | 15.7 | 0.05 (≈ 0.125 µM) | 0.025 (≈ 0.0623 µM) | 0.05 (≈ 0.125 µM) | 0.2 (≈ 0.498 µM) | 0.09 (≈ 0.224 µM) | 0.07 (≈ 0.174 µM) | – | 1.6 (≈ 3.99 µM) | 0.2 (≈ 0.498 µM) | 0.025 (≈ 0.0623 µM) | 0.1 (≈ 0.249 µM) | – | 0.1 (≈ 0.249 µM) | – | 0.1 (≈ 0.249 µM) | ED50 (Mus musculus [11]): 6 mg/kg; ED50 (Mus musculus [12]): 50 mg/kg; MIC (Streptococcus pyogenes [13]): 0.1 µg/mL (≈ 0.249 µM) |
| O=C(O)c1cn(C2CC2)c2nc(N3CCNCC3)c(F)cc2c1=O | > 75.2 | – | – | – | – | 1.2 (≈ 3.61 µM) | 0.05 (≈ 0.15 µM) | 0.7 | – | – | – | – | – | – | 63 | – | – |
| O=C(O)c1cn(C2CC2)c2cc(C3=CCNCC3)c(F)cc2c1=O | 2.74 | 0.025 (≈ 0.0761 µM) | 0.013 (≈ 0.0396 µM) | 0.025 (≈ 0.0761 µM) | 0.8 (≈ 2.44 µM) | 0.46 (≈ 1.4 µM) | 0.04 (≈ 0.122 µM) | 1.7 | 0.8 (≈ 2.44 µM) | 0.1 (≈ 0.305 µM) | 0.1 (≈ 0.305 µM) | 0.8 (≈ 2.44 µM) | 0.4 (≈ 1.22 µM) | 0.8 (≈ 2.44 µM) | > 100 | 0.1 (≈ 0.305 µM) | – |
| NC1CCN(c2nc3c(cc2F)c(=O)c(C(=O)O)cn3C2CC2)C1 (stereo not given) | 9.03 | – | – | – | – | 0.1 (≈ 0.301 µM) | 0.02 (≈ 0.0602 µM) | 2 | – | – | – | – | – | – | 32 | – | – |
| NC1CCN(c2cc3c(cc2F)c(=O)c(C(=O)O)cn3C2CC2)C1 (stereo not given) | 7.85 | – | – | – | – | 0.09 (≈ 0.272 µM) | 0.04 (≈ 0.121 µM) | 3.4 | – | – | – | – | – | – | 97 | – | – |
| O=C(O)c1cn(C2CC2)c2cc(N3CCNCC3)c(F)cc2c1=O [CIPROFLOXACIN] | – | – | – | – | – | 0.6 (≈ 1.81 µM) | 0.05 (≈ 0.151 µM) | 1.2 | – | – | – | – | – | – | > 260 | – | – |
| NC1C=C(c2cc3c(cc2F)c(=O)c(C(=O)O)cn3C2CC2)CC1 (stereo not given) | 8.53 | 0.1 (≈ 0.305 µM) | 0.1 (≈ 0.305 µM) | 0.1 (≈ 0.305 µM) | 0.8 (≈ 2.44 µM) | 0.35 (≈ 1.07 µM) | 0.13 (≈ 0.396 µM) | 5.2 | 0.8 (≈ 2.44 µM) | 0.2 (≈ 0.609 µM) | – | 0.8 (≈ 2.44 µM) | 0.2 (≈ 0.609 µM) | 0.4 (≈ 1.22 µM) | – | 0.2 (≈ 0.609 µM) | MIC (Staphylococcus aureus [14]): 0.1 µg/mL (≈ 0.305 µM) |
| O=C(O)c1cn(C2CC2)c2nc(C3=CCNCC3)c(F)cc2c1=O | 11.5 | 0.013 (≈ 0.0395 µM) | 0.013 (≈ 0.0395 µM) | 0.025 (≈ 0.0759 µM) | 0.8 (≈ 2.43 µM) | 0.6 (≈ 1.82 µM) | 0.03 (≈ 0.0911 µM) | 0.5 | 0.2 (≈ 0.607 µM) | 0.05 (≈ 0.152 µM) | 0.2 (≈ 0.607 µM) | 1.6 (≈ 4.86 µM) | 0.4 (≈ 1.21 µM) | 0.8 (≈ 2.43 µM) | 42 | 0.05 (≈ 0.152 µM) | – |
| O=C(O)c1cn(-c2ccc(F)cc2F)c2nc(N3CCNCC3)c(F)cc2c1=O | – | – | – | – | – | 0.2 (≈ 0.495 µM) | 0.4 (≈ 0.989 µM) | – | – | – | – | – | – | – | 2.4 | – | – |
| O=C(O)c1cn(-c2ccc(F)cc2F)c2nc(C3=CCNCC3)c(F)cc2c1=O | 12.5 | 0.1 (≈ 0.249 µM) | 0.1 (≈ 0.249 µM) | 0.1 (≈ 0.249 µM) | 1.6 (≈ 3.99 µM) | 0.53 (≈ 1.32 µM) | 0.15 (≈ 0.374 µM) | – | 1.6 (≈ 3.99 µM) | 0.4 (≈ 0.997 µM) | 0.2 (≈ 0.498 µM) | 0.8 (≈ 1.99 µM) | 0.4 (≈ 0.997 µM) | 0.4 (≈ 0.997 µM) | – | 0.2 (≈ 0.498 µM) | – |
| NC1C=C(c2nc3c(cc2F)c(=O)c(C(=O)O)cn3C2CC2)CC1 (stereo not given) | 11.5 | 0.05 (≈ 0.152 µM) | 0.05 (≈ 0.152 µM) | 0.05 (≈ 0.152 µM) | 0.4 (≈ 1.21 µM) | 0.35 (≈ 1.06 µM) | 0.07 (≈ 0.213 µM) | 1.2 | 0.8 (≈ 2.43 µM) | 0.1 (≈ 0.304 µM) | 0.1 (≈ 0.304 µM) | 0.8 (≈ 2.43 µM) | 0.4 (≈ 1.21 µM) | 0.4 (≈ 1.21 µM) | 50 | 0.1 (≈ 0.304 µM) | – |
